pCIP destab = p/CIP protein destabilization; Q05BA5; F442A p/CIP-EGFP cells, EGFP fluorescence, 16 h; decrease of EGFP signal, % at 10 µM; 0.01% of 290,000 active;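 active = EGFP signal decrease of at least 30% at 10 µM or well 3 SD below plate mean, unless failing retest; inactive = the rest, including hits failing retest or dose response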
Target sequence (Q05BA5 1-1403): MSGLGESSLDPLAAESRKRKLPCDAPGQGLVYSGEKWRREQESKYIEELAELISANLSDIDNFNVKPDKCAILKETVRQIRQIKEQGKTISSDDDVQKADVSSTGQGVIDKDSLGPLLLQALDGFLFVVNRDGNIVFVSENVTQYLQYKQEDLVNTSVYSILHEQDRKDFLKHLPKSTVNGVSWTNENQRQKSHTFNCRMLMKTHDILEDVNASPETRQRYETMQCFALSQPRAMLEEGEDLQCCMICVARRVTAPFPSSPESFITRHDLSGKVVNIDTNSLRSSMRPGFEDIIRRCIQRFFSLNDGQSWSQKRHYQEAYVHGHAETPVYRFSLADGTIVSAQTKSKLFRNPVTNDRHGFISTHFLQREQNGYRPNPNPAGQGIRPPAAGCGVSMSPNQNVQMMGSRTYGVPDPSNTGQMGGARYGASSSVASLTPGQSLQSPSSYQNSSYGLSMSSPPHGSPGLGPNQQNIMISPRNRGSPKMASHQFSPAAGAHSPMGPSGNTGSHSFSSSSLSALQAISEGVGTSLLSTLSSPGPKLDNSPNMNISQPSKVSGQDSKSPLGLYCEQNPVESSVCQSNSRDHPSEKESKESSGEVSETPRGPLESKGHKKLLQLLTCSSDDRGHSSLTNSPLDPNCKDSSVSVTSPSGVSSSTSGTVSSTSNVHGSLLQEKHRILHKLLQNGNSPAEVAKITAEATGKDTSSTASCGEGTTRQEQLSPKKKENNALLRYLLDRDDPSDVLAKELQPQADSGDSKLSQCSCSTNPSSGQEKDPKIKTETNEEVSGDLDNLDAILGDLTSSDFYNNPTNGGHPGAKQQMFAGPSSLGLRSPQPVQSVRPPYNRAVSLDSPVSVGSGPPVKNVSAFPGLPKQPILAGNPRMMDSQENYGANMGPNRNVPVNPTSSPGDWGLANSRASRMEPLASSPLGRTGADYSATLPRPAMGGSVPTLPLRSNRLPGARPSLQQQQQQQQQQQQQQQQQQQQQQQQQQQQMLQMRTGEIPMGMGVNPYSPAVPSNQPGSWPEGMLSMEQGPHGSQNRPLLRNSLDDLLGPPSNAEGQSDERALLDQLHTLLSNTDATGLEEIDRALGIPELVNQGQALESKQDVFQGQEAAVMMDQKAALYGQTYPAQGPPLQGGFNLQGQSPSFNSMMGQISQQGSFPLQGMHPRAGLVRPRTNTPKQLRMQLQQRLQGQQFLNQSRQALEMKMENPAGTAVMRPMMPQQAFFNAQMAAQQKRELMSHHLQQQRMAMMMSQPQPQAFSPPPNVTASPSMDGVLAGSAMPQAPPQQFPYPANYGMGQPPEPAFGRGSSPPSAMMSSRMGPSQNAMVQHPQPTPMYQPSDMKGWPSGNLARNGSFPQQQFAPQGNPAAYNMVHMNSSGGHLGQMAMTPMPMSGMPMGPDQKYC
T cell HTS = T cell immune modulators affecting CD8 T cell-vesicle binding | 2C CD8+ T cell-vesicle binding, flow cytometry; stronger effect = lower value | response (vesicle binding), % at 7 µM | AID 2052 | 0.068% of 330,000 active;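 active = response, share of CD8 T cells binding vesicles, and their 90th percentile fluorescence all below set limits, cut at about 80% in these data, passing the limit was not always enough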;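 also: values below 100% mean blocked vesicle binding to the CD8+ T cells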
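Material: murine 2C transgenic CD8+ T lymphocytes / Also added: QL9-peptide-loaded Drosophila micro-vesicles bearing Ld, ICAM-1 and B7-1 / Schedule: binding step 1.5 h, 37 °C, antibody labelling 20 min, ice / Signal: flow cytometry, PE anti-B7-1 (FL2) versus Alexa647 anti-CD8 (FL8), PFA-fixed / Evaluation: percent CD8+ FL2 mean versus row control / Benchmarks: naked versus QL9-loaded vesicles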
GPR7 antagonist = blocks human GPR7 receptor signaling; inhibition, % at 4.4 µM; 1.1% of 290,000 active; P48145; GPR7-expressing cells, fluorescence antagonist assay; in the data active = inhibition above about 16%, passing the limit was not always enough;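 also: cells stimulated with the agonist NPW; 0% = agonist with vehicle and 100% = vehicle without agonist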
DSG3 Ab inh = blocks pemphigus antibody binding to human desmoglein-3; DSG3-coupled beads, scFv-anti-DSG3-GFP binding, flow cytometry; stronger effect = lower value; binding (percent of control), % at 10 µM; P32926; 0.48% of 310,000 active;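 active = binding more than 3 SD below its plate's average and above zero; inconclusive = below that plate limit but binding exactly zero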;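 also: hits lower antibody fragment binding to DSG3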
CHT allo act = allosteric activators of human choline transporter CHT; Q9GZV3; CHT-expressing cells, membrane potential dye, choline EC20; stronger effect = higher value; LV-AA mutant CHT in HEK293 cells; B-score at 10 µM; 0.49% of 310,000 active;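 active = initial fluorescence not abnormally high and integrated response B-score, plate-corrected, over 3 SD above library mean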
CHT inh = human CHT choline transport inhibition | CHT-expressing cells, membrane potential dye, choline response; stronger effect = lower value | Q9GZV3 | B-score at 10 µM | AID 488975 | 0.86% of 310,000 active;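 active = B-score over 3 SD under the library average, and starting fluorescence ratio not unusually high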;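 also: choline stimulus applied at its EC90 after an EC20 pre-addition; B-score computed on integrated fluorescence ratio after choline addition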
CHT act confirm = human CHT activation, confirmatory screen; shares compounds with CHT allo act; CHT-expressing cells, membrane potential dye fluorescence (FDSS); % of choline EC20–EC90 response window; HEK293 expressing CHT LV-AA mutant; choline added at its EC20; activation, % at 10 µM; 91% of 2,500 active; AID 504833;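 active = primary screen active, with duplicate mean activation above negative control mean plus 3 SD, cut at about 11% in these data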
HEK293 MP dye = CHT activator counter-screen hit in parental HEK293 cells | shares compounds with CHT allo act | membrane potential dye fluorescence (FDSS); measured after EC20 choline addition | ratio readout change at 10 µM, hits read low | 62% of 2,500 active | AID 623908;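 active = duplicate-averaged ratio beyond 3 SD from buffer wells, up or down, though filed actives are nearly all decreases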
Numbers without * were called inactive; i = inactive; ? = inconclusive; / = no result given. Sampled rows, rich in hits. Any-hit rate of the full collection: about 2.3%.

SMILES	pCIP destab	T cell HTS	GPR7 antagonist	DSG3 Ab inh	CHT allo act	CHT inh	CHT act confirm	HEK293 MP dye
c1ccc(-c2nc(NCc3ccco3)c3ccccc3n2)nc1	-17.8	253.8	-4.0	/	7.02*	i	41.7*	-46.3*
CN1Cc2c(N3CCOCC3)nc3sc(C#N)c(N)c3c2CC1(C)C	3.7	279.9	-12.4	111.3	i	i	49.5*	-55*
CC(C(=O)NCc1cccs1)N1CCN(S(=O)(=O)c2ccc3c(c2)OCCCO3)CC1 (centres undefined)	/	/	/	102.2	/	/	/	/
N#Cc1c(=O)c2nc(NCc3ccccc3)ncc2n2ccccc12	-12.6	848.6	9.7	97.8	i	i	24.2*	-39.9*
Cc1nonc1NC(=O)CSc1cn[nH]n1	5.4	117.0	5.0	99.2	i	i	/	/
COc1ccccc1C(=O)OCC(=O)Nc1ccc(OC(F)F)cc1	18.4	487.7	-3.2	99.5	i	i	/	/
O=C(CN1CCN(Cc2ccccc2)C1=O)NCc1ccc(Cl)cc1	-9.6	438.3	-4.3	108.8	i	i	/	/
O=C1N(Cc2cccc(Cl)c2)C[C@@H]2C[C@@H](c3ccsc3)N3CCC[C@@]123	-3.0	251.2	8.5	315.1	i	i	27.6*	i
Cc1cc(C)n2c(Nc3ccc4c(c3)OCCO4)c(-c3ccccc3)nc2n1	-5.8	248.4	4.0	102.6	10.7*	i	14.0*	-34.4*
CCn1c(SCC(=O)Nc2ccccc2C)nc2nc3c(cc2c1=O)COC(C)(C)C3	2.8	276.2	-11.3	113.5	i	i	/	/
CCOC(=O)C1(CCOc2ccccc2)CCN(Cc2cccn2-c2ncccn2)CC1	-1.0	162.8	12.3	100.8	14.6*	i	37.8*	i
O=C1C=C(Nc2ccc(O)cc2)C(=O)c2ccccc21	3.3	411.7	2.0	95.0	i	i	/	/
Cc1ccc(C(C(=O)NC2CCCC2)N(Cc2ccco2)C(=O)CCC(=O)Nc2cc(C)on2)cc1 (centres undefined)	-11.2	187.1	-14.5	96.9	6.43*	i	-0.8	i
CCN1CCN(C(=O)Nc2cccc(C(F)(F)F)c2)CC1	-3.2	197.2	-13.5	96.8	i	i	/	/
Cc1ccc2c(C)c(C(=O)N3CCC(C(N)=O)(N4CCCCC4)CC3)oc2c1C	/	/	/	109.5	/	/	/	/
CCCCN1C(=O)C(CC(=O)NC2CCCC2)CC(C(=O)N(C(C)C)C(C)C)=C1C (centres undefined)	/	/	/	103.0	/	/	/	/
Cc1ccc(C#CC[N+]2(CC#Cc3ccc(C)cc3)CCCCC2)cc1	-28.9	147.2	19.5*	109.7	8.71*	i	18.4*	i
CN(C)c1ccc(-c2nc3cnccn3c2Nc2ccc3c(c2)OCCO3)cc1	-12.7	45.6	12.4	102.1	7.09*	i	59.2*	-22.8*
O=[N+]([O-])c1ccc2nc(-c3cccnc3)[nH]c2c1	-4.9	508.4	-4.9	115.5	i	i	52.0*	-53.5*
CN(C)N1C(=O)c2c(Cl)c(Cl)c(Cl)c(Cl)c2C1=O	/	/	/	118.3	/	/	/	/
Cc1ccccc1C(=O)NC1CCN(Cc2ccccc2)CC1	-5.8	157.1	-4.0	110.8	i	i	/	/
COc1ccc(CNC(=O)C(c2cccs2)N(Cc2ccco2)C(=O)Cc2cccs2)cc1 (centres undefined)	-3.4	232.7	-5.8	/	6.6*	i	25.9*	i
CN(C)c1cc[n+](Cc2c(Cl)cccc2Cl)cc1	-8.2	531.8	2.0	103.6	6.82*	i	43.2*	-46.3*
CN(C)CCCNc1cc(-c2ccccc2)nc2cc(-c3cccc(F)c3)nn12	-7.0	163.8	19.4	121.9	i	i	/	/
Cc1nn2cnc3sc4c(c3c2nc1=O)CCCC4	2.6	159.6	-6.6	103.3	6.56*	i	40.0*	-46.5*
Cc1noc(C)c1NC(=O)N(C)C[C@@H]1Oc2cc(Br)ccc2S(=O)(=O)N([C@H](C)CO)C[C@@H]1C	/	/	/	110.3	/	/	/	/

Compound activity (PubChem)
